From PubChem BioAssay AID624467 (The Scripps Research Institute Molecular Screening Center, 2012)
Hit rate of the full screen: of about 360,000 compounds, about 3,600 (1%) were called active.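 How the source made its calls: active means activation above the mean activation of all test compounds in the run plus 3 SD (cut at about 38% in these data); inactive means the rest.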 For the sample, actives were picked, then their nearest neighbours and some compounds at random.

What follows are compounds tested against Trace amine-associated receptor 1 (Homo sapiens) (UniProt Q96RJ0) (assay: activators of TAAR1 calcium mobilization – Fluo-8 calcium fluorescence, CHO RD-HGA16 cells, primary screen (AID 624467)). Settings: CHO RD-HGA16 TAAR1, Fluo-8 calcium fluorescence; at 3 µM; hits give high values; vehicle wells 0%, saturating PEA agonist 100%.
How it was run: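 Assay system: CHO-derived RD-HGA16 cells with stable Gα16 and human TAAR1; timing: 17-24 h seeding, 75 min 37 °C dye, 30 min RT; read-out: % activation from peak over basal fluorescence ratio, DMSO-to-PEA scaled; measured by: kinetic Fluo-8 calcium fluorescence; benchmarks: low control DMSO, high control PEA (EC100); doses: 3 µM single concentration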

Sequence of Trace amine-associated receptor 1 (Homo sapiens) (Q96RJ0 whole entry, looked up): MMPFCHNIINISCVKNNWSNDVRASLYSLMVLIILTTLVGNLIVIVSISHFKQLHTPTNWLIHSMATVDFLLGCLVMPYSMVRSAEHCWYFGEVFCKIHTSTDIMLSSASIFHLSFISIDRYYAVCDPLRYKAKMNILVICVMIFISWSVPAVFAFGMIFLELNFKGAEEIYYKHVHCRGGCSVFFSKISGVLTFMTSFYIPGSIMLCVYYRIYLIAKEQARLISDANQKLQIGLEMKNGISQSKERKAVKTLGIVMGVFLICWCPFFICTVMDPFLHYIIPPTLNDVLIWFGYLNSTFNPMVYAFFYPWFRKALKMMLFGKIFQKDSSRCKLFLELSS

activation, inactive:
O=C(C(=O)N1CCC(CNS(=O)(=O)Cc2ccccc2)CC1)c1cc2ccccc2o1 3.18%
COC(=O)[C@H](Cc1ccccc1)NC(=O)N1CC(C)OC(C)C1 (stereo partly drawn) -0.71%
CCOC(=O)[C@]12CCCC=C1N(CCC1=CCCCC1)C(=O)[C@H](CC(=O)NCCCOC)C2 -0.95%
Cc1cc(NCCc2c[nH]c3ccccc23)ccc1Oc1cccnc1 -0.68%
CCOC(=O)CNC(=O)N(C)[C@H]1C[C@H]2c3[nH]c4c(-c5ccc6c(c5)OCO6)cccc4c3CCN2C(=O)[C@H]1[C@H](C)O 11.6%
COc1cc(OC)c(NC(=O)C2CCCN2C(=O)OCc2ccccc2)cc1Cl (stereo not drawn) 1.2%
CCC(C(=O)OCC(=O)Nc1c(Cl)cc(Cl)cc1Cl)c1ccccc1 (stereo not drawn) 8.86%
CCN(CCN(C)C)C(=O)c1ccc2nc(C)c(N(C)C(=O)CCc3ccccc3)n2c1 1.46%
O=C(NCc1ccccc1)[C@H]1CCCN1C(=O)[C@@H]1CCCN1C(=O)c1ccc(Cl)cc1Cl 0.11%
COC(=O)Nc1nc2ccc(C(=O)C3CC3)cc2[nH]1 0.33%
Cc1ccc(N)cc1CN1CCN(c2ncc(Cc3ccccc3)cn2)CC1 -0.94%
Cc1cc2c(nc1C)CCCN2C 0.42%
COc1ccc(-n2c(-c3ccc(Cl)cc3)n[nH]c2=S)c(OC)c1 1%
Cc1ccc2nc(CN(C)C(=O)[C@@H](Cc3ccccc3)NC(=O)[C@H]3O[C@@H](n4ccc(=O)[nH]c4=O)[C@H](O)[C@@H]3O)[nH]c2c1 1.15%
CCOc1ccc(Nc2nc(Cc3nnc(SCC(=O)NC4CCCC4)n3C)cs2)cc1 11.9%
COc1ccc(C(CNC(=O)c2ccc(NS(=O)(=O)c3ccc(F)c(C)c3)cc2)N(C)C)cc1 (stereo not drawn) 3.7%
N#CC1(NC(=O)COC(=O)CCN=C2NS(=O)(=O)c3ccccc32)CCCCC1 1.14%
COc1ccccc1CNC(=O)c1ccc(CS(=O)(=O)c2ccccc2)o1 11.9%
CCOc1ccc(Br)cc1S(=O)(=O)N1CCC(C(=O)O)CC1 -0.19%
CCOC(=O)c1c(N)c(C#N)nn1-c1ccccc1C(=O)OC 1.23%
Cc1c(C(=O)NCc2ccc(C#N)cc2)sc(=O)n1Cc1ccc(C(=O)N(C)C)cc1 2.3%
O=[N+]([O-])c1ccccc1OCCCCN1CCCCC1 7.82%
O=c1[nH]c(-c2ccccc2)cn1C1CCN(Cc2ccc(-c3nc4ccc(F)cc4nc3-c3ccccc3)cc2)CC1 2.82%
CC(C)(C)OC(=O)N1CCN(C(=O)c2[nH]c(C(F)(F)F)nc2-c2ccccc2)CC1 1.1%
O=C(OCCOc1ccccc1F)c1cc(S(=O)(=O)N2CCOCC2)ccc1F 3.93%
CC(C)C[C@H](NC(=O)CC1CCCC1)C(=O)N1CCC[C@H]1C(=O)NCc1ccccc1 1.37%
C[N+](C)(C)CCNC(=O)c1c[nH]c2ccccc12 3.46%
COC(=O)C1=C(C)NC(=S)NC1c1ccc(OC)cc1 (stereo not drawn) 1.73%
CC(=O)NC1=NN(C(C)=O)C(C)(c2ccc(Cl)s2)S1 (stereo not drawn) 5.71%
C[C@@H](CN1C2=NC[C@@H](Cc3ccccc3)N2C[C@H]1Cc1ccc(O)cc1)NC(=O)CCC1CCCCC1 -0.01%
NS(=O)(=O)c1ccc(CNC(=S)NC(=O)c2ccco2)cc1 1.56%
CC(=O)C(CC(=O)N1CCCC1)C(=O)Nc1ccc(Cl)cc1 (stereo not drawn) 7.47%
CCn1cc(CN2CCC(C(=O)Nc3cccc(-c4cccc(Cl)c4)c3)CC2)cn1 16.6%
O=C(CC(O)(C(F)(F)F)C(F)(F)F)Nc1ccc(Cl)c(Cl)c1 12.3%
CC(C)(C)NC(=O)c1cccc(NC(=O)Cc2ccc(Br)cc2)c1 2.23%

activation, active:
O=C1C=C(c2ccc(Cl)cc2)C(=O)N1Nc1ccccc1 58.9%
Cc1cc(=O)oc2c(C)c(OCC(=O)NCCN3CCOCC3)ccc12 43.2%
CCCc1cc(C(=O)Nc2ccc(C(=O)OC)cc2)cs1 42.9%
CCCCc1c(-c2ccc(Cl)cc2)ncn1CCc1ccccc1OC 54.2%
CCC(c1nnnn1Cc1ccco1)N(CCc1ccccc1)Cc1cc2cccc(C)c2[nH]c1=O (stereo not drawn) 43.8%
CCOc1ccc(Cn2nnc(C(=O)NCc3ccccc3)c2N)cc1 83.3%
COc1ccc(Cl)cc1C(=O)NNC(=S)NC(=O)/C=C/c1ccco1 55.3%
Cc1cccc(CN2CCC(CNC(=O)Nc3ccc(F)c(Cl)c3)CC2)c1 39.9%
